Screens deposited in PubChem by several laboratories.
An excerpt weighted towards active compounds, which were near 6.1% of everything screened.
hDAT+cocaine = changed hDAT dopamine uptake under cocaine IC80, either direction, primary screen, cocaine antagonist project, cell-based, LLC-PK1 hDAT, [14C]-dopamine uptake, MLSMR; LLC-PK1 hDAT cells, [14C]-dopamine uptake with cocaine IC80; actives deviate in either direction; B-score at 10 µM; hit rate 1.3% among 110,000;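 active = Z score or B-score, a plate-position-corrected score, falls beyond the plate's 99.7% confidence bounds, in either direction; inactive = both scores lie inside the 99.7% bounds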;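 note: scored against the spread of the other compound wells on the same plate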
Target sequence (Q01959 whole entry, looked up): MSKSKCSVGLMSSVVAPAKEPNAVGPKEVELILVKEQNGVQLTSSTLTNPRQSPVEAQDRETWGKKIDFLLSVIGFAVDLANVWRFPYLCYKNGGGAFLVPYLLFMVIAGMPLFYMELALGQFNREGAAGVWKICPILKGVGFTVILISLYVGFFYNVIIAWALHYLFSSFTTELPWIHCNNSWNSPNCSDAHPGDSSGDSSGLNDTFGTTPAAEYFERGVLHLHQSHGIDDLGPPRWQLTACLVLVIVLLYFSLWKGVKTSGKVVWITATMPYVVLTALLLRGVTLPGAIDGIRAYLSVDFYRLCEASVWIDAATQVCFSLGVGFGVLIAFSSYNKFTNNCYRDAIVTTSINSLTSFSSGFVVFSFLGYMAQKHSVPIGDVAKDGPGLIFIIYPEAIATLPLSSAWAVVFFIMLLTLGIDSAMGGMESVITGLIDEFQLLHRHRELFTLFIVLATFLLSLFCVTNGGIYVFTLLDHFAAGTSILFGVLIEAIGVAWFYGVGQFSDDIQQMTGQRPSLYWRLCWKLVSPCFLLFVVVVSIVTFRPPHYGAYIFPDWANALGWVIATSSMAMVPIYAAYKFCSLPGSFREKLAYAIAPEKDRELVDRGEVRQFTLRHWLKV
RAM inhibit = inhibitors of the yeast RAM network, primary screen, dse1pr::URA3 reporter, 5-FOA selection; S. cerevisiae dse1pr::URA3 reporter, 5-FOA growth OD615, 2 d; analog-sensitive cbk1-as2 kinase mutant strain; inhibition, % at 50 µM; hit rate 1.8% among 190,000; AID 868, 2007;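 active = inhibition above a set limit, 3 SD over mean compound inhibition, cut at about 8.4% in these data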;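 note: 0% = DMSO-only wells with no growth and 100% = 10 µM 1-NA-PP1 full growth; inhibition rescues growth on 5-FOA so higher OD means more RAM inhibition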
WT yeast gro inh = growth inhibition of WT strain, primary screen, mitochondrial fusion inhibitor project, WT and mutant strains, chemical genetic; mitochondrial fusion phenotypic screen; inhibition, % at 10 µM; hit rate 2.1% among 190,000; in the data active = inhibition above about 58%; tested in S. cerevisiae
BB579 growth dn = growth inhibitors of yeast BB579 in restrictive medium, primary screen, yeast lifespan-shortening project, S. cerevisiae; OD615, 48 h; inhibition, % at 10 µM; hit rate 0.51% among 140,000;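 active = inhibition above a set limit, 3 SD over the mean compound inhibition, cut at about 44% in these data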
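controls = amphotericin B 10 µg/mL, positive | assay system = DeaD yeast strain BB579 | schedule = 48 h compound exposure at 30 °C after 4 h preincubation | detection = OD615 turbidity measurement | medium = restrictive CSMM-D medium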
Measles CPE = compounds protecting cells from measles virus cytopathic effect, primary screen, measles RdRp inhibitor project, single point, MLSMR library, absorbance. Measles virus-infected cells, CPE protection. protection (pct of control), % at 4 µM. hit rate 1.5% among 140,000. AID 841, 2007; in the data active = protection mostly above about 24%, no sharp cut-off; inactive = mostly below about 26%
Yeast lifespan up = compounds extending yeast replicative lifespan, primary screen, S. cerevisiae, OD615. hit rate 0.68% among 130,000. inhibition of the nicotinamide effect, % at 10 µM. AID 775, 2007. S. cerevisiae growth with nicotinamide; deaD strain in restrictive glucose medium;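 active = inhibition above a set limit, placed 3 SD over the median of all compounds, cut at about 26% in these data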;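 note: 0% = nicotinamide-treated wells and 100% = cells grown without nicotinamide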
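Material: Modified budding yeast, DeaD strain | Medium: Restrictive glucose medium | Probe or stimulus: 1.5 mM nicotinamide | Dosing: Single dose 10 µM compound, 0.25% DMSO | Times: 48 h at 30 °C | Technique: OD615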
The depositor's hits bear a star.

CC1C(=O)NN=C1C(=O)N/N=C\C(Br)=C\c1ccccc1 (stereo not given) was read as RAM inhibit 5 and WT yeast gro inh 19.
`O=C(NCc1ccc(F)cc1)C(=O)NCC1OCCN1C(=O)c1cccs1` (stereo not given) gave RAM inhibit 3, WT yeast gro inh -9, BB579 growth dn -21, Measles CPE 10 and Yeast lifespan up 3.
`CCN(c1ccccc1)S(=O)(=O)c1cc(C(=O)Nc2ccc(F)c(F)c2)ccc1F` gave RAM inhibit 11*, WT yeast gro inh 34, BB579 growth dn -26, Measles CPE 27 and Yeast lifespan up -2.
For CCC(CC)C(=O)c1c[nH]c(C(=O)NCc2ccco2)c1 the results were hDAT+cocaine -0.63, RAM inhibit 1, WT yeast gro inh 61*, BB579 growth dn -20, Measles CPE 4 and Yeast lifespan up -20.
For CCOC(=O)c1ccccc1NS(=O)(=O)c1ccc(S(=O)(=O)N2CCCC2)cc1 the results were hDAT+cocaine 0.26, RAM inhibit 10*, WT yeast gro inh 5, BB579 growth dn -32, Measles CPE 17 and Yeast lifespan up 2.
`Clc1ccc(OCCn2cnc3ccccc32)c(Cl)c1` gave hDAT+cocaine -0.5, RAM inhibit 0, WT yeast gro inh 68*, BB579 growth dn 9 and Measles CPE 10.
Screening Oc1ccc(Cl)cc1/C=C/c1ccc2cccc(O)c2n1 returned RAM inhibit -1 and WT yeast gro inh 71*.
`Cc1ccnc(SCc2cc(=O)c(OC(=O)c3ccccc3)co2)n1` gave RAM inhibit -1 and WT yeast gro inh -1.
Screening O=S(=O)(c1ccccc1)N(CC1CO1)c1cccc2ccccc12 (stereo not given) returned RAM inhibit 2 and WT yeast gro inh 8.
`CCCC1=NN(c2ccc([N+](=O)[O-])cc2)C(=O)/C1=C\N(C)C` gave RAM inhibit 7, WT yeast gro inh 10, BB579 growth dn -32, Measles CPE 32* and Yeast lifespan up -7.
`CCOc1ccccc1C1C2C(=O)N(c3ccccc3)C(=O)C2ON1c1ccccc1` (stereo not given) gave hDAT+cocaine -0.92, RAM inhibit -1, WT yeast gro inh 12, BB579 growth dn 18, Measles CPE 47* and Yeast lifespan up -12.
`CCC(C)(C)NC(=O)C(c1ccc(C)cc1)N(Cc1cccs1)C(=O)c1ccc2c(c1)OCCO2` (stereo not given) gave RAM inhibit 2, WT yeast gro inh 74*, BB579 growth dn -17, Measles CPE 2 and Yeast lifespan up -3.
Cc1ccc(-c2nnn(CC(=O)N3CCCc4ccccc43)n2)cc1 was read as hDAT+cocaine -7.8*, RAM inhibit 1, WT yeast gro inh 15, BB579 growth dn -4, Measles CPE 8 and Yeast lifespan up 4.
COC(=O)c1ccc(/C(O)=C(\C#N)c2nc3ccccc3s2)cc1 was read as hDAT+cocaine -0.18, RAM inhibit 0, WT yeast gro inh 4, BB579 growth dn -4, Measles CPE 1 and Yeast lifespan up 31*.
For Nc1ccc(S(=O)(=O)N2CCCc3ccccc32)cc1 the results were hDAT+cocaine 2.3*, RAM inhibit 3, WT yeast gro inh 15, BB579 growth dn 13, Measles CPE 3 and Yeast lifespan up -3.
Screening Oc1ccccc1CN(Cc1ccco1)CC(O)COCc1ccc(Cl)cc1 (stereo not given) returned RAM inhibit -1, WT yeast gro inh 68*, BB579 growth dn -17, Measles CPE 12 and Yeast lifespan up 9.
Screening Cc1c(C(=O)Nc2ccc(Cl)cc2)c2ccccn2c1C(=O)c1ccccc1 returned hDAT+cocaine -9.5*, RAM inhibit 3, WT yeast gro inh 38, BB579 growth dn -12, Measles CPE 8 and Yeast lifespan up -3.
For O=C(CSc1nc2ccccc2c(=O)n1-c1ccc(F)cc1)NCc1ccco1 the results were hDAT+cocaine 0.58, RAM inhibit 6, WT yeast gro inh 2, BB579 growth dn -63, Measles CPE 3 and Yeast lifespan up -1.
COc1ccc(-c2csc(NC(C)c3nc4cc(C(=O)NCCCO)ccc4n3Cc3ccc(C)cc3)n2)cc1 (stereo not given) was read as hDAT+cocaine 0.11.
`CC(=O)Nc1ccc2c(c1)C(C)(C)C(C)N2C` (stereo not given) gave RAM inhibit 3 and WT yeast gro inh 9.
`Cn1c(-c2sc3cc(C(F)(F)F)cnc3c2-c2cccs2)n[nH]c1=S` gave RAM inhibit 7 and WT yeast gro inh 65*.
`CC(C)(C)c1cc(NC(=O)CSc2nncs2)n(-c2ccccc2)n1` gave RAM inhibit 2, WT yeast gro inh 7, BB579 growth dn 0, Measles CPE 6 and Yeast lifespan up 0.
CC(=O)Nc1ccc(S(=O)(=O)N(C)Cc2ccccc2)cc1 was read as RAM inhibit -1 and WT yeast gro inh -9.
`Cc1ccc2c(c1)C(=NC1CCCCC1)c1cc3ccccc3nc1-2` gave RAM inhibit 3, WT yeast gro inh 35, BB579 growth dn 60* and Yeast lifespan up -9.
For O=C(O)CCCC(=O)Nc1cccc(C(F)(F)F)c1 the results were hDAT+cocaine -0.29, RAM inhibit 0, WT yeast gro inh -12, BB579 growth dn -25, Measles CPE 22 and Yeast lifespan up -5.
Screening O=S(=O)(Nc1ccc(-c2csc(-c3ccccc3)n2)cc1)c1ccc(F)cc1 returned hDAT+cocaine -0.77, RAM inhibit 6, WT yeast gro inh 92*, BB579 growth dn 69*, Measles CPE 6 and Yeast lifespan up -23.
For CCn1cc(C(C)NC(=O)Nc2ccccc2C(=O)OC)c(C)n1 (stereo not given) the results were RAM inhibit 2 and WT yeast gro inh 9.
Screening COC1(C)CC2C(CC1OC(=O)c1cc([N+](=O)[O-])cc([N+](=O)[O-])c1)C2(C)C (stereo not given) returned RAM inhibit 2, WT yeast gro inh 76*, BB579 growth dn -18, Measles CPE 10 and Yeast lifespan up 20.
`Fc1ccc(/C=N/Nc2ccccn2)cc1` gave RAM inhibit 1, WT yeast gro inh 13, BB579 growth dn -1, Measles CPE 6 and Yeast lifespan up -8.
CCCNc1nc(C)cc(-c2cc(C(=O)Nc3ccccc3)on2)n1 was read as hDAT+cocaine -0.12.
For O=C(Nc1ncc(Cc2ccccc2Cl)s1)C1=NCCN1 the results were RAM inhibit 2, WT yeast gro inh 73*, BB579 growth dn 6, Measles CPE 11 and Yeast lifespan up -6.
